Measurements from paper PMC3775715 (Chemistry & biology, 2012).

Legend:
[1] = tested on: A549 cells; test: Metabolomics of steady-state metabolite levels in A549 cells; format: cell-based, human; settings: 24 hr, 0.5 uM for 9
[2] = biological target: recombinant PKM2 (Homo sapiens, UniProt P14618); test: Biochemical activity assay against recombinant PKM2; settings: for reactivation of PKM2 inhibited by phenylalanine: PKM2 preincubated with phenylalanine for 30 min
How it was run: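 Recombinant PKM2 was preincubated with phenylalanine for 30 min. Test compound or FBP was then added for 30 min, after which pyruvate kinase activity was measured.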

recombinant PKM2, sequence (P14618 whole entry): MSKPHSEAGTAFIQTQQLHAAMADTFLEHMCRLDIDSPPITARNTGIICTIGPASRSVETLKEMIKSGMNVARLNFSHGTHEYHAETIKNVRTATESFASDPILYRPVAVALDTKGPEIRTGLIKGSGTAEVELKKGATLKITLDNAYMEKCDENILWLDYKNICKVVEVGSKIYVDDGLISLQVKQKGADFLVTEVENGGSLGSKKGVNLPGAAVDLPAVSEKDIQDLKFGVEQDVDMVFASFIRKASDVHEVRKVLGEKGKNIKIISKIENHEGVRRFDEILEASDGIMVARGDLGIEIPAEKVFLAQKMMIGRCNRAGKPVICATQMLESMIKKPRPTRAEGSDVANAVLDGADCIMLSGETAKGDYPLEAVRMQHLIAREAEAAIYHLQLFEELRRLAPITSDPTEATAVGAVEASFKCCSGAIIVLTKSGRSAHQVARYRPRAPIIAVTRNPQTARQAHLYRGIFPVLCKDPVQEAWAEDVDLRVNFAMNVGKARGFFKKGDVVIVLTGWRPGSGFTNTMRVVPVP

| SMILES | changes in steady-state metabolite levels [1] | change in potency for PKM2 inhibited with phenylalanine ([2]; PKM2 inhibited with phenylalanine) | reactivation of PKM2 inhibited by phenylalanine [2] |
| --- | --- | --- | --- |
| CCCCS(=N)(=O)CC[C@H](N)C(=O)O (stereo partly shown) [BSO, buthionine sulfoxime] | induced robust changes in steady-state metabolite pools | – | – |
| N[C@@H](CO)C(=O)O [Serine, serine] | – | eight times loss in potency | partially restore the activity of PKM2 |
| O=C(COP(=O)(O)O)[C@@H](O)[C@H](O)[C@H](O)COP(=O)(O)O [FBP, fructose 1,6-bisphosphate] | – | – | partially reactivate PKM2 to the low basal level of activity |
